Measurements taken from ChEMBL document CHEMBL4706495, “A novel class of small molecule inhibitors with radioprotective properties” (Eur J Med Chem, 2020).
pIC50: −log10 of the molar value.

Tests used:
[1] = tested on: Jurkat; experiment: Cytotoxicity against human Jurkat cells assessed as cell viability at 10 uM measured after 48 hrs by WST-1 assay relative to control; assay type: functional; details: read-out: Activity
Summary of the method: (§1)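 Ten-line human panel (9 cancer, 1 non-cancerous). Cells were seeded at a pre-established optimal density (500–30 × 10³ per well) and settled overnight. Compounds came from 10 mM DMSO stocks and were tested at two concentrations. WST-1 readout followed the manufacturer's protocol at the end of cultivation. Viability is expressed as % of untreated control cells, mean of three independent experiments.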

[2] = tested on: MOLT-4; experiment: Cytotoxicity against human MOLT-4 cells assessed as cell viability at 10 uM measured after 48 hrs by WST-1 assay relative to control; assay type: functional; details: read-out: Activity; summary of the method: as §1
[3] = tested on: A549; experiment: Cytotoxicity against human A549 cells assessed as cell viability at 10 uM measured after 48 hrs by WST-1 assay relative to control; assay type: functional; details: read-out: Activity; summary of the method: as §1
[4] = tested on: HT-29; experiment: Cytotoxicity against human HT-29 cells assessed as cell viability at 10 uM measured after 48 hrs by WST-1 assay relative to control; assay type: functional; details: read-out: Activity; summary of the method: as §1
[5] = tested on: PANC-1; experiment: Cytotoxicity against human PANC-1 cells assessed as cell viability at 10 uM measured after 48 hrs by WST-1 assay relative to control; assay type: functional; details: read-out: Activity; summary of the method: as §1
[6] = tested on: A2780; experiment: Cytotoxicity against human A2780 cells assessed as cell viability at 10 uM measured after 48 hrs by WST-1 assay relative to control; assay type: functional; details: read-out: Activity; summary of the method: as §1
[7] = tested on: HeLa; experiment: Cytotoxicity against human HeLa cells assessed as cell viability at 10 uM measured after 48 hrs by WST-1 assay relative to control; assay type: functional; details: read-out: Activity; summary of the method: as §1
[8] = tested on: MCF7; experiment: Cytotoxicity against human MCF7 cells assessed as cell viability at 10 uM measured after 48 hrs by WST-1 assay relative to control; assay type: functional; details: read-out: Activity; summary of the method: as §1
[9] = tested on: SAOS-2; experiment: Cytotoxicity against human SAOS-2 cells assessed as cell viability at 10 uM measured after 48 hrs by WST-1 assay relative to control; assay type: functional; details: read-out: Activity; summary of the method: as §1
[10] = Cytotoxicity against human MRC5 cells assessed as cell viability at 10 uM measured after 48 hrs by WST-1 assay relative to control; assay type: cell-based; details: read-out: Activity; summary of the method: as §1
[11] = tested on: Jurkat; experiment: Cytotoxicity against human Jurkat cells assessed as cell viability at 100 uM measured after 48 hrs by WST-1 assay relative to control; assay type: functional; details: read-out: Activity; summary of the method: as §1
[12] = tested on: MOLT-4; experiment: Cytotoxicity against human MOLT-4 cells assessed as cell viability at 100 uM measured after 48 hrs by WST-1 assay relative to control; assay type: functional; details: read-out: Activity; summary of the method: as §1
[13] = tested on: A549; experiment: Cytotoxicity against human A549 cells assessed as cell viability at 100 uM measured after 48 hrs by WST-1 assay relative to control; assay type: functional; details: read-out: Activity; summary of the method: as §1
[14] = tested on: HT-29; experiment: Cytotoxicity against human HT-29 cells assessed as cell viability at 100 uM measured after 48 hrs by WST-1 assay relative to control; assay type: functional; details: read-out: Activity; summary of the method: as §1
[15] = tested on: PANC-1; experiment: Cytotoxicity against human PANC-1 cells assessed as cell viability at 100 uM measured after 48 hrs by WST-1 assay relative to control; assay type: functional; details: read-out: Activity; summary of the method: as §1
[16] = tested on: A2780; experiment: Cytotoxicity against human A2780 cells assessed as cell viability at 100 uM measured after 48 hrs by WST-1 assay relative to control; assay type: functional; details: read-out: Activity; summary of the method: as §1
[17] = tested on: HeLa; experiment: Cytotoxicity against human HeLa cells assessed as cell viability at 100 uM measured after 48 hrs by WST-1 assay relative to control; assay type: functional; details: read-out: Activity; summary of the method: as §1
[18] = tested on: MCF7; experiment: Cytotoxicity against human MCF7 cells assessed as cell viability at 100 uM measured after 48 hrs by WST-1 assay relative to control; assay type: functional; details: read-out: Activity; summary of the method: as §1
[19] = tested on: SAOS-2; experiment: Cytotoxicity against human SAOS-2 cells assessed as cell viability at 100 uM measured after 48 hrs by WST-1 assay relative to control; assay type: functional; details: read-out: Activity; summary of the method: as §1
[20] = Cytotoxicity against human MRC5 cells assessed as cell viability at 100 uM measured after 48 hrs by WST-1 assay relative to control; assay type: cell-based; details: read-out: Activity; summary of the method: as §1
[21] = tested on: HT-29; experiment: Cytotoxicity against human HT-29 cells assessed as growth percent at 100 uM by WST-1 assay relative to control; assay type: functional; details: HT-29, read-out: Activity, time 48 hrs
[22] = tested on: MCF7; experiment: Cytotoxicity against human MCF7 cells assessed as growth percent at 100 uM by WST-1 assay relative to control; assay type: functional; details: MCF7, read-out: Activity, time 48 hrs
[23] = tested on: A549; experiment: Cytotoxicity against human A549 cells assessed as reduction in cell viability incubated for 24 hrs by MTT assay; assay type: functional, cell-based; details: A549, 24 h
Summary of the method: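 A-549 cells in DMEM with 10% FBS and 1% penicillin-streptomycin were attached overnight. Compounds were prepared in PBS and serially diluted in DMEM, then incubated 24 h. Viability was read by colorimetric MTT reduction against an untreated control on each plate (100%). IC50 came from four-parameter nonlinear regression of the log concentration-response curve, mean ± SEM. MTC is the highest concentration not differing from control (t-test).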

[24] = tested on: A549; experiment: Cytotoxicity against human A549 cells assessed as maximum tolerated concentration incubated for 24 hrs by MTT assay; assay type: functional
Summary of the method: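 A-549 cells in DMEM with 10% FBS and 1% penicillin-streptomycin, left to attach overnight. Compounds made up in PBS, serially diluted in DMEM, incubated 24 h, then viability read by MTT reduction against untreated controls on each plate. MTC taken as the highest concentration showing no significant difference from non-treated control (t-test).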

[25] = tested on: MOLT-4; experiment: Radioprotective activity against gamma irradiation-induced apoptosis in human MOLT-4 cells assessed as viable cells at 100 uM pretreated with compound for 1 hr followed by gamma irradiation and measured after 24 hrs by annexinV/propidium iodide staining based flow cytometry (reference value: 40 %); assay type: functional; details: MOLT-4, light or radiation study, time 25 hrs, read-out: Activity
[26] = Toxicity in C57Bl/6 mouse assessed as mouth death at 100 mg/kg, ip measured after 30 days; assay type: organism-based; details: in vivo, 720 h, time 30 day
Summary of the method: (§2)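 Safety in C57Bl/6 mice (27 ± 3 g) given a single 100 mg/kg i.p. injection without irradiation. Deaths, adverse effects and body weight followed over 30 days against an untreated control group. Weight reported as change from day 0.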

[27] = Toxicity in C57Bl/6 mouse assessed as adverse effects at 100 mg/kg, ip measured after 30 days; assay type: organism-based; details: in vivo, 720 h, time 30 day; summary of the method: as §2
[28] = Toxicity in C57Bl/6 mouse assessed as average body weight at 100 mg/kg, ip and measured immediately (reference value: 26.3 +/- 2.4 g); assay type: organism-based; details: in vivo
[29] = Toxicity in C57Bl/6 mouse assessed as average body weight at 100 mg/kg, ip measured after 30 days (reference value: 27 +/ 3.2 g); assay type: organism-based; details: in vivo, 720 h, time 30 day
[30] = Toxicity in C57Bl/6 mouse assessed as change in body weight at 100 mg/kg, ip measured after 30 days (reference value: 103 +/- 12 %); assay type: organism-based; details: in vivo, 720 h, time 30 day
[31] = tested on: Mus musculus; experiment: Radioprotective activity in C57Bl/6 mouse assessed as median survival time at 100 mg/kg, ip administered 5 min prior to gamma-irradation at 8.5 Gy and measured after 30 days (reference value: 12 days); assay type: functional
[32] = tested on: Mus musculus; experiment: Radioprotective activity in C57Bl/6 mouse assessed as average body weight at 100 mg/kg, ip administered 5 min prior to gamma-irradation at 8.5 Gy and measured immediately (reference value: 25.4 +/- 2.6 g); assay type: functional
[33] = Immuno-toxicity in C57Bl/6 mouse assessed as decrease in absolute number of lymphocytes at 100 mg/kg, ip measured after 7 to 12 days post-treatment by flow cytometry; assay type: organism-based; details: in vivo, time 7-12 day
[34] = tested on: Mus musculus; experiment: Radioprotective activity in C57Bl/6 mouse assessed as average body weight at 100 mg/kg, ip administered 5 min prior to gamma-irradation at 8.5 Gy and measured after 30 days; assay type: functional
[35] = tested on: Mus musculus; experiment: Radioprotective activity in C57Bl/6 mouse assessed as body weight gain at 100 mg/kg, ip administered 5 min prior to gamma-irradation at 8.5 Gy measured after 30 days relative to control; assay type: functional
[36] = Immuno-toxicity in C57Bl/6 mouse assessed as decrease in absolute number of lymphocytes at 100 mg/kg, ip measured after 12 days post-treatment by flow cytometry; assay type: organism-based; details: in vivo, 288 h, time 12 day

Compound	viability at 10 µM [1] [%]	viability at 10 µM [2] [%]	viability at 10 µM [3] [%]	viability at 10 µM [4] [%]	viability at 10 µM [5] [%]	viability at 10 µM [6] [%]	viability at 10 µM [7] [%]	viability at 10 µM [8] [%]	viability at 10 µM [9] [%]	viability at 48 h, 10 µM [10] [%]	viability at 100 µM [11] [%]	viability at 100 µM [12] [%]	viability at 100 µM [13] [%]	viability at 100 µM [14] [%]	viability at 100 µM [15] [%]	viability at 100 µM [16] [%]	viability at 100 µM [17] [%]	viability at 100 µM [18] [%]	viability at 100 µM [19] [%]	viability at 48 h, 100 µM [20] [%]	further results
OCCN1CCN(CC(O)COc2cccc3ccccc23)CC1 (centres undefined)	96	98	98	93	102	97	99	103	97	102	76	83	107	53	101	77	129	64	97	78	growth at 100 µM [21]: 53%; growth at 100 µM [22]: 64%; pIC50 [23]: 3.38; MTD [24]: 0.07 mM; viability at 100 µM [25]: 59%
Cc1ccccc1OCC(O)CN1CCN(CCO)CC1 (centres undefined)	106	104	95	98	102	101	102	103	103	97	92	86	114	151	116	79	96	95	84	104	pIC50 [23]: 2.47; MTD [24]: 0.39 mM; viability at 100 µM [25]: 62%; Activity [26]: Non-Toxic; Activity [27]: Non-Toxic; Activity [28]: 26.2 g; Activity [29]: 27.2 g; Activity [30]: 104%; MST [31]: 7 days; Activity [32]: 27.3 g; Activity [33]: Toxic
C=CCc1ccc(OCC(O)CN2CCN(CCO)CC2)c(OC)c1 (centres undefined)	110	104	91	109	101	97	100	99	112	94	83	65	105	102	116	85	99	89	75	103	pIC50 [23]: 2.95; MTD [24]: 0.2 mM; viability at 100 µM [25]: 52%; Activity [26]: Non-Toxic; Activity [27]: Non-Toxic; Activity [28]: 25.7 g; Activity [29]: 27 g; Activity [30]: 105%; MST [31]: 12 days; Activity [32]: 25.1 g; Activity [34]: 27.3 g; Activity [35]: 103%; Activity [36]: Toxic
